Laboratory results reported in ChEMBL document CHEMBL4028890, “A Positive Allosteric Modulator of the Serotonin 5-HT2C Receptor for Obesity” (J Med Chem, 2017).
Calls of active or inactive are those of the source. The rule behind the calls is not given here.

Legend:
[1] = target: T1, 5-hydroxytryptamine receptor 2C (Homo sapiens) (UniProt P28335); test: Positive allosteric modulation of human 5-HT2C receptor expressed in human HeLa-K1 cells assessed as potentiation of 5-HT-induced inositol monophosphate release at 10 uM after 20 mins by HTRF assay relative to control; type: functional, cell-based
T1 sequence (whole entry): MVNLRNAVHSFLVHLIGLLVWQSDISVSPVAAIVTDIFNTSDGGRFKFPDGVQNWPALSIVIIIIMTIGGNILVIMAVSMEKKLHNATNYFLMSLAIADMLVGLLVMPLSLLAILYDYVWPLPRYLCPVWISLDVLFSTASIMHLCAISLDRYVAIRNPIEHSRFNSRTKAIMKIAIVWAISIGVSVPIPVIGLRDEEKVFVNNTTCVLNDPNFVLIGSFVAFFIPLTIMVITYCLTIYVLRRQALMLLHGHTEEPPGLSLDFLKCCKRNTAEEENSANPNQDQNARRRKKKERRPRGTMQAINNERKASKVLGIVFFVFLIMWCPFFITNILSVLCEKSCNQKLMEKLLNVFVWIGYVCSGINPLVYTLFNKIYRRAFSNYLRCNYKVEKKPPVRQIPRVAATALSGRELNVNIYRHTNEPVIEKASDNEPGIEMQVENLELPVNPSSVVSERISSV
Summary of the method: (§1)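 IP-One HTRF assay in CHO-K1 cells (human 5-HT2A, 5-HT2B) or HeLa-K1 cells (human 5-HT2C), seeded and grown 24 h at 37 °C. Test compound and/or 5-HT added in stimulation buffer, then 20 min at 37 °C before IP1 read-out. Data normalized to 5-HT maximal effect and fitted by nonlinear regression. Triplicates, mean ± SD.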

[2] = target: T2, 5-hydroxytryptamine receptor 2C (Homo sapiens, UniProt P28335); test: (§2) Positive allosteric modulation of human 5-HT2C receptor expressed in human HeLa-K1 cells assessed as potentiation of 5-HT-induced inositol monophosphate release after 20 mins by HTRF assay; type: functional, cell-based; summary of the method: as §1
T2 sequence (P28335 whole entry): T1 sequence (whole entry)

[3] = target: T1, 5-hydroxytryptamine receptor 2C (Homo sapiens); test: as §2; type: functional, cell-based; summary of the method: as §1
[4] = target: T1, 5-hydroxytryptamine receptor 2C (Homo sapiens); test: Displacement of [3H]-clozapine from human 5-HT2C receptor expressed in human HeLa-K1 cell membranes at 10 uM after 60 mins relative to control
Summary of the method: (§3)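 Membranes from 5-HT2C-HeLa cells with test compound (10 μM) in 50 mM Tris-HCl pH 7.4. Radioligands: [3H]mesulergine 4 nM, [3H]LSD 2 nM (15 μg protein each), [3H]clozapine 15 nM (20 μg), 60 min at 27 °C. [3H]5-HT 2 nM (60 μg), 180 min at 4 °C. Nonspecific binding with 10 μM mianserin. Filtered and washed, then counted. Triplicates, mean ± SD.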

[5] = target: T1, 5-hydroxytryptamine receptor 2C (Homo sapiens); test: Displacement of [3H]-LSD from human 5-HT2C receptor expressed in human HeLa-K1 cell membranes at 1 uM after 60 mins relative to control
[6] = test system: Rattus norvegicus; test: Antiobesity activity in Wistar rat assessed as reduction in food intake at 10 mg/kg, ip after 4 hrs relative to control; type: functional; design: scale not given: the % may be the effect or the level left
Summary of the method: (§4)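 Male Wistar rats, 200−250 g, 10−12 weeks, food-deprived 16 h before refeeding. Test compound given ip in sterile saline. Sertraline, ketanserin (2 mg/kg) or 5-HT2C antagonist (3 mg/kg) was given ip 30 min before the test compound. Food and water intake measured 30, 60, 120 and 240 min after food presentation. Mean ± SEM, at least 8 rats per group.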

[7] = target: T1, 5-hydroxytryptamine receptor 2C (Homo sapiens); test: Displacement of [3H]-LSD from human 5-HT2C receptor expressed in human HeLa-K1 cell membranes at 10 uM after 60 mins relative to control; summary of the method: as §3
[8] = test system: Rattus norvegicus; test: Antiobesity activity in restricted food access Wistar rat model assessed as reduction in body weight at 2 mg/kg, ip administered 30 mins prior to food presentation measured after 4 hrs on every day for 7 days; type: functional, organism-based
Summary of the method: (§5)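 Rats had food for 4 h/day. Once the feeding baseline was stable, compound (2 mg/kg ip) or vehicle was given 30 min before food presentation. Food and water intake read at the end of the 4 h period. Repeated on 7 consecutive days, with total intake and body weight tracked. Mean ± SEM, n ≥ 8.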

[9] = target: T3, 5-hydroxytryptamine receptor 2B (Homo sapiens, UniProt P41595); test: Positive allosteric modulation of human 5-HT2B receptor expressed in CHO-K1 cells assessed as potentiation of 5-HT-induced inositol monophosphate release at 10 uM after 20 mins by HTRF assay; type: cell-based; summary of the method: as §1
[10] = test system: Rattus norvegicus; test: In vivo positive allosteric modulation of serotonin-induced feeding suppression in Wistar rat at 0.5 mg/kg, ip after 4 hrs in presence of 2 mg/kg selective serotonin reuptake inhibitor sertraline; type: functional, organism-based; summary of the method: as §4
[11] = target: T3, 5-hydroxytryptamine receptor 2B; test: Intrinsic agonist activity at human 5-HT2B receptor expressed in CHO-K1 cells assessed as induction of inositol monophosphate release at 10 uM after 20 mins by HTRF assay; type: cell-based; summary of the method: as §1
[12] = test system: Rattus norvegicus; test: Toxicity in Wistar rat assessed as induction of hypolocomotion at 2 mg/kg, ip after 30 mins by open field test; type: organism-based; details: in vivo, 0.5 h
Summary of the method: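 Rats handled for 7 days before testing. Tested 30 min after ip dosing (2 mg/kg), placed in the centre of the open field. Distance walked was recorded automatically over 10 min. No retesting.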

[13] = test system: Rattus norvegicus; test: Antiobesity activity in continuous food access Wistar rat model assessed as reduction in body weight at 2 mg/kg, ip administered daily for 7 days; type: functional, organism-based
Summary of the method: (§6)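 Wistar rats made obese on 60% fat diet (5.24 kcal/g) for 8 weeks. Free-feeding rats got a daily ip injection of compound (2 mg/kg) or vehicle for 7 days. Daily chow intake (kcal/kg body weight) and body weight gain (g) recorded. Mean ± SEM, n ≥ 8 per group.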

[14] = target: T4, 5-hydroxytryptamine receptor 2A (Homo sapiens, UniProt P28223); test: Intrinsic agonist activity at human 5-HT2A receptor expressed in CHO-K1 cells assessed as induction of inositol monophosphate release at 10 uM after 20 mins by HTRF assay; type: cell-based; summary of the method: as §1
[15] = target: T1, 5-hydroxytryptamine receptor 2C (Homo sapiens); test: Intrinsic agonist activity at human 5-HT2C receptor expressed in human HeLa-K1 cells assessed as induction of inositol monophosphate release after 20 mins by HTRF assay; type: functional, cell-based; summary of the method: as §1
[16] = test system: Rattus norvegicus; test: In vivo positive allosteric modulation of serotonin-induced feeding suppression in Wistar rat at 2 mg/kg, ip after 4 hrs in presence of 5 mg/kg selective serotonin reuptake inhibitor sertraline; type: functional, organism-based; summary of the method: as §4
[17] = test system: Rattus norvegicus; test: Antiobesity activity in Wistar rat assessed as reduction in food intake at 2 mg/kg, ip after 4 hrs; type: functional, organism-based
Summary of the method: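 Male Wistar rats, 200−250 g, aged 10−12 weeks, food-deprived 16 h before refeeding. Compound given ip in sterile saline; food and water intake measured at 30, 60, 120 and 240 min after food presentation. Where used, antagonist (3 mg/kg, ip) or other pretreatments were injected 30 min before the compound. Mean ± SEM, at least eight rats per group.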

[18] = test system: Rattus norvegicus; test: Toxicity in Wistar rat assessed as induction of malaise at 2 mg/kg, ip measured 30 mins for 2 days by conditioned taste aversion test; type: organism-based; details: in vivo
Summary of the method: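 Rats water-deprived 24 h, then trained to drink from a graded bottle in 30 min sessions for 4 days. On day 5, 0.1% saccharin replaced water, and 30 min later rats got ip vehicle, compound (2 mg/kg) or LiCl (0.4 M, 7.5 mL/kg). Water intake was recorded over 30 min on the next 2 days, then a water or saccharin choice was measured.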

[19] = test system: Rattus norvegicus; test: Antiobesity activity in Wistar rat assessed as reduction in food intake at 2 mg/kg, ip after 4 hrs in presence of 5-HT2A antagonist ketanserin; type: functional, organism-based; summary of the method: as §4
[20] = target: T1, 5-hydroxytryptamine receptor 2C (Homo sapiens); test: Positive allosteric modulation of human 5-HT2C receptor expressed in human HeLa-K1 cells assessed as potentiation of 5-HT-induced inositol monophosphate release at 1 uM after 20 mins by HTRF assay relative to control; type: functional, cell-based
[21] = target: T4, 5-hydroxytryptamine receptor 2A; test: Positive allosteric modulation of human 5-HT2A receptor expressed in CHO-K1 cells assessed as potentiation of 5-HT-induced inositol monophosphate release at 10 uM after 20 mins by HTRF assay; type: cell-based; summary of the method: as §1
[22] = test system: Rattus norvegicus; test: Antiobesity activity in restricted food access Wistar rat model assessed as reduction in food intake at 2 mg/kg, ip administered 30 mins prior to food presentation measured after 4 hrs on every day for 7 days; type: functional, organism-based; summary of the method: as §5
[23] = Ratio of drug level in brain to plasma in Wistar rat at 10 mg/kg, ip measured up to 6 hrs; type: ADME, organism-based; details: read-out: BPR
[24] = test system: Rattus norvegicus; test: Antiobesity activity in Wistar rat assessed as reduction in food intake at 1 mg/kg, ip after 4 hrs in presence of 5-HT2C antagonist SB-242084; type: functional, organism-based; summary of the method: as §4
[25] = target: T1, 5-hydroxytryptamine receptor 2C (Homo sapiens); test: Displacement of [3H]-mesulergine from human 5-HT2C receptor expressed in human HeLa-K1 cell membranes at 10 uM after 60 mins relative to control; summary of the method: as §3
[26] = target: T1, 5-hydroxytryptamine receptor 2C (Homo sapiens); test: Displacement of [3H]-5-HT from human 5-HT2C receptor expressed in human HeLa-K1 cell membranes at 10 uM after 180 mins relative to control; summary of the method: as §3
[27] = test system: Rattus norvegicus; test: Toxicity in Wistar rat assessed as induction of hypolocomotion at 0.5 to 2 mg/kg, ip after 30 mins by elevated plus maze test; type: organism-based; details: in vivo, 0.5 h
Summary of the method: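 Maze-naive rats handled for 7 days. Placed in the centre facing an open arm 30 min after ip dosing. Open-arm entries and % time in open arms scored over 5 min. No retesting.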

[28] = test system: Rattus norvegicus; test: Antiobesity activity in continuous food access Wistar rat model assessed as reduction in food intake at 2 mg/kg, ip administered daily for 7 days; type: functional, organism-based; summary of the method: as §6

T4 sequence (P28223 whole entry): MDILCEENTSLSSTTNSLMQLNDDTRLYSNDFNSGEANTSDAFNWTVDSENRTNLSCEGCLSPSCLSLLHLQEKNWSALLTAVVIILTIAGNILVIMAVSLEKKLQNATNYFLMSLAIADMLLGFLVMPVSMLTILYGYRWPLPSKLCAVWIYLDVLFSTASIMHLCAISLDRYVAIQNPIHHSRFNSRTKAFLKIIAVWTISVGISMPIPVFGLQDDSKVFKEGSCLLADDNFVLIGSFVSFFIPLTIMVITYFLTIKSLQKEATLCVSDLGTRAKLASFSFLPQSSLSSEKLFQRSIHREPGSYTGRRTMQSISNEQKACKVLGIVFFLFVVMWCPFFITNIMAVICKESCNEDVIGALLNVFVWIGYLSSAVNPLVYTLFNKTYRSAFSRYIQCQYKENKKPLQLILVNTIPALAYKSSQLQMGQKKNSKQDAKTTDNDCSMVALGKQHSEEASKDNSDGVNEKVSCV
T3 sequence (P41595 whole entry): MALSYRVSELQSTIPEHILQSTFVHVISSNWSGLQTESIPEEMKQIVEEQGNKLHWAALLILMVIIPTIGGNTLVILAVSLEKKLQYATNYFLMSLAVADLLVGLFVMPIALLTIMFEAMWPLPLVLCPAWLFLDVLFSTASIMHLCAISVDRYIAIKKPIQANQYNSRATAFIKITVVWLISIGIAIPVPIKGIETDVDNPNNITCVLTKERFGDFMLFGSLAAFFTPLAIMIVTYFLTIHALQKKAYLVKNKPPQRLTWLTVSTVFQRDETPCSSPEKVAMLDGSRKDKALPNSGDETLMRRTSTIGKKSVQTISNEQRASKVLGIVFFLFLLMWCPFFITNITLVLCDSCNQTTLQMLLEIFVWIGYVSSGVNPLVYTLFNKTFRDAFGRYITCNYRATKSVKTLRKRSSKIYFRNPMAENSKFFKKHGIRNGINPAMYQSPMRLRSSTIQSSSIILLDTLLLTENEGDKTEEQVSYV

## Fc1ccc(Cn2cc(CNc3cccnc3)c3ccccc32)cc1
[1]
  Activity: 9%

## Brc1ccccc1Cn1cc(CNc2cccnc2)c2ccccc21
[1]
  Activity: 0%

## Clc1cccc(Cn2cc(CNc3cccnc3)c3ccccc32)c1
[1]
  Activity: 26%

## c1ccc(Cn2cc(CNc3ncccn3)c3ccccc32)cc1
[1]
  Activity: 0%

## c1ccc(Cn2cc(CNc3ccccn3)c3ccccc32)cc1
[1]
  Activity: 25%

## Clc1ccc(Cn2cc(CNc3cccnc3)c3ccccc32)cc1
[1]
  Activity: 13%

## c1cncc(NCc2cn(Cc3ccncc3)c3ccccc23)c1
[1]
  Activity: 9%

## Fc1ccc(Cn2cc(CNc3cccnc3)c3ccccc32)c(F)c1
[1]
  Activity: 9%

## c1ccc(Cn2cc(CNc3cnccn3)c3ccccc32)cc1
[1]
  Activity: 0%

## FC(F)(F)c1ccc(Cn2cc(CNc3cccnc3)c3ccccc32)cc1
[1]
  Activity: 8%

## c1ccc(Cn2cc(CNc3cccnn3)c3ccccc32)cc1
[1]
  Activity: 9%

## c1ccc(Cn2cc(CNc3cncnc3)c3ccccc32)cc1
[1]
  Activity: 20%

## c1ccc(Cn2cc(CNc3cccnc3)c3ccccc32)cc1
[2]
  EC50: 16 nM
[3]
  Activity: Dose-dependent effect
[4]
  inhibition: 36%
[5]
  inhibition: 21%
[6]
  Activity: 50%
[7]
  inhibition: 67%
[8]
  Activity: Active
[9]
  Activity: Not Active
[10]
  Activity: Active
[11]
  Activity: Not Active
[12]
  Activity: Toxic
[13]
  Activity: Active
[14]
  Activity: Not Active
[15]
  Activity: inactive
[16]
  Activity: Active
[17]
  Activity: Active
[18]
  Activity: Non-Toxic
[1]
  Activity: 35%
[19]
  Activity: Active
[20]
  Activity: 28%
[21]
  Activity: Not Active
[22]
  Activity: Active
[23]
  Kp at 6 h: 3.8
[24]
  Activity: Active
[25]
  inhibition: 26%
[26]
  inhibition: 37%
[27]
  Activity: Toxic
[28]
  Activity: Active

## Clc1ccccc1Cn1cc(CNc2cccnc2)c2ccccc21
[1]
  Activity: 7%

## Fc1ccccc1Cn1cc(CNc2cccnc2)c2ccccc21
[1]
  Activity: 6%

## FC(F)(F)c1ccccc1Cn1cc(CNc2cccnc2)c2ccccc21
[1]
  Activity: 9%

## FC(F)(F)c1cccc(Cn2cc(CNc3cccnc3)c3ccccc32)c1
[1]
  Activity: 0%

## c1ccc(Cn2cc(CNc3ccncn3)c3ccccc32)cc1
[1]
  Activity: 0%

## Fc1cccc(Cn2cc(CNc3cccnc3)c3ccccc32)c1
[1]
  Activity: 22%

## COc1ccccc1Cn1cc(CNc2cccnc2)c2ccccc21
[1]
  Activity: 0%
